Shown are actives, neighbours in structure and some others; about 2.9% of the full set was active somewhere.
TRPC6 act – mouse TRPC6 channel activators, primary screen, cell-based, HEK293, membrane potential dye; Short transient receptor potential channel 6 (Mus musculus), Q61143; HEK293-TRPC6 membrane potential dye fluorescence; hits give high values; B-score at 10 µM; 310,000 tested, 0.13% active;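 active = B-score of the integrated fluorescence ratio above library mean plus 3 SD, and starting fluorescence ratio within library mean plus 5 SD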;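 also: higher score means more depolarization so channel activation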
TRPC6 inhibitor – mouse TRPC6 channel inhibitors, primary screen, cell-based, HEK293, membrane potential dye; ACh-evoked depolarization; hits give low values; B-score at 10 µM; 310,000 tested, 1.1% active; AID 2553, 2010;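 active = B-score under library mean minus 3 SD, initial fluorescence not abnormally high, positive integrated signal ratio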;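 also: B-score derived from integrated fluorescence ratio over the kinetic read; more negative B-score means stronger inhibition of depolarization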
TRPC4 PAM – positive allosteric modulators of TRPC4, primary screen, cell-based, mouse TRPC4beta, HEK293 mu-opioid, Fluo-4 calcium; DAMGO EC20, Fluo-4 Ca2+ flux; hits give high values; 310,000 tested, 0.42% active; Short transient receptor potential channel 4 (Mus musculus), Q9QUQ5; B-score at 10 µM;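 active = B-score of calcium response area above 5 SD of library B-scores, with initial fluorescence ratio within 5 SD of library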;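 also: B-score of integrated fluorescence ratio over time as area under calcium response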
Target sequence (Q9QUQ5 whole entry, looked up): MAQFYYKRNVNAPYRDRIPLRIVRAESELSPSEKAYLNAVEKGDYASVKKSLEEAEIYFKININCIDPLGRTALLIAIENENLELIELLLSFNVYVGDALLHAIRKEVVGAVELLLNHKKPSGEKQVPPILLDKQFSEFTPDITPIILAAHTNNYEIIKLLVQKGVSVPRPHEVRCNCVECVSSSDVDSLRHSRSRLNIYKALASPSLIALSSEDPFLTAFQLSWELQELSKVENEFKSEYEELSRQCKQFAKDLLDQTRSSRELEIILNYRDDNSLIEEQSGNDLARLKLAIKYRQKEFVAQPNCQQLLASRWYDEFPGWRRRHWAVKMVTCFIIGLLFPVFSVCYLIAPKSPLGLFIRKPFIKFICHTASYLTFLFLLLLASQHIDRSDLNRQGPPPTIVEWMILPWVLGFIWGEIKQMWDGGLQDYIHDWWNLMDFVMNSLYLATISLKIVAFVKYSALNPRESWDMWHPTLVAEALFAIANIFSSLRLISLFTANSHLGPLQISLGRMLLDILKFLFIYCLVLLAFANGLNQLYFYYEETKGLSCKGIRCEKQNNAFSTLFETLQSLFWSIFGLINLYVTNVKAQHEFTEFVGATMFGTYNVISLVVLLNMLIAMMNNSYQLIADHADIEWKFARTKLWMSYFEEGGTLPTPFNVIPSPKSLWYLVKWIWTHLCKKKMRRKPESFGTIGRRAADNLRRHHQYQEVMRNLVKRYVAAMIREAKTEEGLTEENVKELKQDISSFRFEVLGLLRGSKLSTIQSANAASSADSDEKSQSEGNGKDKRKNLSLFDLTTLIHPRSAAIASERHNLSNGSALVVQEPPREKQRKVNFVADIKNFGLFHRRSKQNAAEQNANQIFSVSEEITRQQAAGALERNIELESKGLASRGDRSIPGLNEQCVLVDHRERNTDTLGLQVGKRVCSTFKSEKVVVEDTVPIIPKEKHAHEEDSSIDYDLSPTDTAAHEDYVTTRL
Kir21 block – inhibitors of mouse Kir2.1 inward-rectifier potassium channel; B-score at 10 µM; Inward rectifier potassium channel 2 (Mus musculus), P35561; HEK293-Kir2.1, FluxOR thallium flux fluorescence; hits give low values; 310,000 tested, 0.85% active;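 active = fluorescence ratio B-score at or below minus 3 SD of library scores, with starting-brightness B-score within 2 SD, cut at about -4.2 in these data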;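 also: channel flux triggered by added potassium and thallium sulfate stimulus; B-score of peak minus minimum fluorescence over baseline after thallium stimulus; more negative B-score means stronger Kir2.1 block with less thallium influx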
TRPC4 block – inhibitors of mouse TRPC4 channel, primary screen, Fluo4 calcium, HEK293 TRPC4beta/mu-opioid cells. B-score at 10 µM. Short transient receptor potential channel 4 (Mus musculus), Q9QUQ5. 300,000 tested, 0.39% active. DAMGO-evoked Fluo4 calcium flux; hits give low values;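 active = B-score over 3 SD under the library average, no early fluorescence shift, positive overall ratio signal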
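Signal: kinetic Fluo4 fluorescence imaging of calcium influx. Material: stable TRPC4beta/mu-opioid receptor HEK293 cells. Probe or stimulus: DAMGO in two steps, submaximal then maximal.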
TRPC4 agonist – activators of mouse TRPC4 channel, primary screen, Fluo4 calcium, HEK293 TRPC4beta/mu-opioid cells | 310,000 tested, 0.49% active | Fluo4 calcium fluorescence; hits give high values | B-score at 10 µM | AID 2237, 2010;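 active = B-score above 5 SD of library B-scores, and initial fluorescence ratio not above library mean plus 5 SD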;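 also: positive B-score marks a calcium rise read as TRPC4 activation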
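System: HEK293 cells stably co-expressing mouse TRPC4beta and mu-opioid receptor; Schedule: Fluo4 dye loading 45 min at room temperature, 110 s recording; Detection: Fluo4 fluorescence, kinetic; Evaluation: B-scored integrated calcium fluorescence ratio; Controls: buffer (low) and maximal DAMGO (high).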
Numbers without * were called inactive.

`CSc1nnc(Cc2sc(-c3ccccc3)nc2-c2ccccc2)o1` gave TRPC6 act inactive, TRPC6 inhibitor inactive, TRPC4 PAM 20*, Kir21 block 0.11, TRPC4 block inactive and TRPC4 agonist inactive.
Screening NC(=O)C1=C[C@@H](c2ccc(C(F)(F)F)cc2)C[C@@H](OCc2ccc(CO)cc2)O1 returned TRPC6 act inactive, TRPC6 inhibitor inactive, TRPC4 PAM inactive, Kir21 block -1.8, TRPC4 block inactive and TRPC4 agonist inactive.
Screening Cc1c(Cl)cccc1NC(=S)NCCc1ccccn1 returned TRPC6 act inactive, TRPC6 inhibitor inactive, TRPC4 PAM inactive, Kir21 block -0.18, TRPC4 block inactive and TRPC4 agonist 60*.
CCOC(=O)C1(CCOc2ccccc2)CCN(Cc2cc(OC)ccc2OC)CC1 was read as TRPC6 act inactive, TRPC6 inhibitor inactive, TRPC4 PAM inactive, Kir21 block -0.18, TRPC4 block inactive and TRPC4 agonist 98*.
COc1ccccc1/C=C1\SC(=S)N(CCC(=O)NCCCn2ccnc2)C1=O was read as TRPC6 act inactive, TRPC6 inhibitor inactive, TRPC4 PAM inactive, Kir21 block -4.5*, TRPC4 block inactive and TRPC4 agonist inactive.
For Cc1cc(Br)ccc1NC(=S)N1CCOCC1 the results were TRPC6 act inactive, TRPC6 inhibitor inactive, TRPC4 PAM inactive, Kir21 block 0, TRPC4 block inactive and TRPC4 agonist inactive.
For CN(C)CC/C=C1/c2ccccc2Sc2c(O)cc(Cl)cc21 the results were TRPC6 act inactive, TRPC6 inhibitor inactive, TRPC4 PAM inactive, Kir21 block -1.9, TRPC4 block inactive and TRPC4 agonist inactive.
Screening CCCCN(C(=O)CCCSc1nc2ccccc2[nH]1)c1c(N)n(Cc2ccccc2)c(=O)[nH]c1=O returned TRPC6 act inactive, TRPC6 inhibitor inactive, TRPC4 PAM inactive, Kir21 block 0.47, TRPC4 block inactive and TRPC4 agonist inactive.
`CCOC(=O)c1nnn(-c2nonc2-n2cccc2)c1-c1cccc([N+](=O)[O-])c1` gave TRPC6 act inactive, TRPC6 inhibitor inactive, TRPC4 PAM inactive, Kir21 block -0.05, TRPC4 block inactive and TRPC4 agonist inactive.
CCOC(=O)N1CCN(C(=O)CCN2C(=O)/C(=C\c3ccccc3OC)SC2=S)CC1 was read as TRPC6 act inactive, TRPC6 inhibitor inactive, TRPC4 PAM inactive, Kir21 block -0.06, TRPC4 block inactive and TRPC4 agonist inactive.
COC(=O)C1=C(C)NC(=O)NC1c1cn(-c2ccccc2)nc1-c1cccs1 (stereo unspecified) was read as TRPC6 act inactive, TRPC6 inhibitor inactive, TRPC4 PAM inactive, Kir21 block -0.82, TRPC4 block inactive and TRPC4 agonist inactive.
For Cc1cc(S(=O)(=O)N2CCN=C2c2ccccc2)ccc1F the results were TRPC6 act inactive, TRPC6 inhibitor inactive, TRPC4 PAM inactive, Kir21 block -4.7*, TRPC4 block inactive and TRPC4 agonist inactive.
Screening O=C1CN(C(=O)c2ccc(Br)o2)C(c2ccccc2)c2cc(Br)ccc2N1 (stereo unspecified) returned TRPC6 act inactive, TRPC6 inhibitor inactive, TRPC4 PAM 13*, Kir21 block 0.3, TRPC4 block inactive and TRPC4 agonist inactive.
For CCN1CCN(c2c(Cl)cccc2NC(=O)c2cccs2)CC1 the results were TRPC6 act inactive, TRPC6 inhibitor inactive, TRPC4 PAM 39*, Kir21 block -0.71, TRPC4 block inactive and TRPC4 agonist inactive.
`COC(=O)c1cccc(Nc2c3c(nc4ccccc24)CCC3)c1` gave TRPC6 act inactive, TRPC6 inhibitor inactive, TRPC4 PAM inactive, Kir21 block -0.12, TRPC4 block -7* and TRPC4 agonist inactive.
For CCCC(=O)Nc1ccc(C(=O)NNC(=S)NC(=O)c2cccs2)cc1 the results were TRPC6 act inactive, TRPC6 inhibitor inactive, TRPC4 PAM inactive, Kir21 block 1.5, TRPC4 block inactive and TRPC4 agonist inactive.
Screening COC(=O)c1ccccc1NC(=S)NC(=O)C1CCCCC1 returned TRPC6 act inactive, TRPC6 inhibitor inactive, TRPC4 PAM 16*, Kir21 block 0.96, TRPC4 block inactive and TRPC4 agonist inactive.
For COc1ccc2c(Cl)c(-c3nnc(SCC(=O)c4ccccc4)n3C)sc2c1 the results were TRPC6 act inactive, TRPC6 inhibitor inactive, TRPC4 PAM inactive, Kir21 block 0.91, TRPC4 block inactive and TRPC4 agonist 104*.
COc1ccc(N2CCN(CNC(=O)c3ccccc3)CC2)cc1 was read as TRPC6 act inactive, TRPC6 inhibitor inactive, TRPC4 PAM inactive, Kir21 block 0.91, TRPC4 block inactive and TRPC4 agonist inactive.
For COc1ccccc1C(=O)NCCC(=O)N1CC=C(c2ccccc2)CC1 the results were TRPC6 act inactive, TRPC6 inhibitor inactive, TRPC4 PAM inactive, Kir21 block -4.5*, TRPC4 block inactive and TRPC4 agonist inactive.
C/C=C/c1ccc(OCC(O)CNCC(c2ccc(OC)cc2)N(C)C)c(OC)c1 (stereo unspecified) was read as TRPC6 act inactive, TRPC6 inhibitor inactive, TRPC4 PAM inactive, Kir21 block 0.55, TRPC4 block inactive and TRPC4 agonist inactive.
CNCC(=O)Nc1ccc(Cl)c(C(F)(F)F)c1 was read as TRPC6 act inactive, TRPC6 inhibitor inactive, TRPC4 PAM 28*, Kir21 block -0.06, TRPC4 block inactive and TRPC4 agonist inactive.
COc1ccc(OC)c(CNc2ncc(-c3cccc([N+](=O)[O-])c3)n2C)c1 was read as TRPC6 act inactive, TRPC6 inhibitor inactive, TRPC4 PAM inactive, Kir21 block 1.9, TRPC4 block inactive and TRPC4 agonist inactive.
CN(C)Cc1ccccc1Sc1cccc2ccccc12 was read as TRPC6 act inactive, TRPC6 inhibitor inactive, TRPC4 PAM inactive, Kir21 block -5.3*, TRPC4 block inactive and TRPC4 agonist inactive.
For CC1CCCN(CCCNC(=O)CCn2nc(-c3ccccc3)ccc2=O)C1 (stereo unspecified) the results were TRPC6 act inactive, TRPC6 inhibitor inactive, TRPC4 PAM 11*, Kir21 block -0.03, TRPC4 block inactive and TRPC4 agonist inactive.
CC(C)c1nc(SCc2ccccn2)c2c(=O)n(C)c(=O)n(C)c2n1 was read as TRPC6 act inactive, TRPC6 inhibitor inactive, TRPC4 PAM inactive, Kir21 block 0.32, TRPC4 block inactive and TRPC4 agonist 52*.
For Cc1ccc(N2C(=O)CC(N3CCN(C4CCc5ccccc5C4)CC3)C2=O)cc1 (stereo unspecified) the results were TRPC6 act inactive, TRPC6 inhibitor inactive, TRPC4 PAM inactive, Kir21 block -1.4, TRPC4 block inactive and TRPC4 agonist inactive.

Bioassay records as filed in PubChem BioAssay.
